Assay results of several laboratories.
JAK3: Tyrosine-protein kinase JAK3 (JAK3, Homo sapiens, UniProt P52333)
JAK3 JH1: Tyrosine-protein kinase JAK3, JH1 (JAK3, Homo sapiens, UniProt P52333)

For `COc1cc2ncnc(Nc3ccc(Oc4ccccc4)c(C)c3C)c2cc1OC`, the inhibition was 5% (JAK3; enzyme activity; inhibitor; 1 µM).
With `O=C(Nc1cnc(Oc2ccc(F)cc2)nc1)N1CCc2ncccc2[C@@H]1c1ccc(F)cc1` the remaining binding was 91% (JAK3 JH1; cell-free assay; competition with immobilised ligand; 1 µM).
For `N[C@H]1CCN(c2nccc(-c3cnn4ncccc34)n2)C1`, the remaining signal was 86% (JAK3 JH1; cell-free assay; 1 µM).
With `CCC(=N\O)/C(C)=C/c1ccc(F)cc1` the remaining binding was 80% (JAK3 JH1; cell-free assay; competition with immobilised ligand; 1 µM).
For `Cc1ccc(C(=O)Nc2ccc(CN3CCN(C)CC3)c(C(F)(F)F)c2)cc1C#Cc1cnc2cccnn12`, the remaining activity was 14% (JAK3; enzyme activity; inhibitor; 23.5 nM).
The remaining binding of `O=C(O)[C@@H]1[C@@H](Cn2nnc3ccccc3c2=O)CC[C@H]1C(=O)c1ccc(OCCC2CCOCC2)cc1` is reported as 95% (JAK3 JH1; cell-free assay; competition with immobilised ligand; 1 µM).
The inhibition of `O=C(CSc1nc2nccnc2c(=O)n1CCc1ccccc1)Nc1nccs1` is reported as -2% (JAK3; enzyme activity; inhibitor; 10 µM).
`CN1CC(Oc2cnc(C#N)cc2-c2ccn3nc(NC(=O)C4CC4)cc3c2)C1` has an inhibition of 15% (JAK3; enzyme activity; inhibitor; 1 µM).
`COc1cc(Cl)c(C(=O)N[C@@H](CN[C@H]2CC[C@@H](N)CC2)Cc2ccc(C#N)cc2)cc1-c1ccc(CN[C@H](C)c2ccc(C)cc2)o1` has a remaining activity of 101% (JAK3; enzyme activity; inhibitor; 1 µM).
`O=C(Nc1cnn(-c2csc(C(=O)NC3COC3)c2)c1)Nc1ccccc1Cl` has a remaining activity of 102% (JAK3; enzyme activity; inhibitor; 5 µM).
With `CC(C)(C)c1nc(-c2cccc(NS(=O)(=O)c3c(F)cccc3F)c2F)c(-c2ccnc(N)n2)s1` the remaining activity was 115% (JAK3; enzyme activity; inhibitor; radiometric; 1 µM).
The inhibition of `Cc1ccc(Nc2nccc(N(C)c3ccc4c(C)n(C)nc4c3)n2)cc1S(N)(=O)=O` is reported as 11% (JAK3; enzyme activity; inhibitor; 0.3 µM).
`O=C(NC[C@@H]1[C@H]2CN(C(=O)OCc3cc(C(F)(F)F)cc(C(F)(F)F)c3)C[C@@H]12)c1ccc2[nH]nnc2c1` gave a remaining binding of 69% (JAK3 JH1; cell-free assay; competition with immobilised ligand; 1 µM).
For `O=C1Nc2ccc(Cl)cc2C1=Cc1cc(Cl)c(O)c(Cl)c1`, the remaining signal was 100% (JAK3; cell-free assay; 0.5 µM).
`Nc1ncnc2occ(-c3ccc(NC(=O)Nc4cc(C(F)(F)F)ccc4F)cc3)c12` has a remaining signal of 4.3% (JAK3 JH1; cell-free assay; inhibitor; 20 µM).
`CNC(=O)c1cc(Oc2ccc(NC(=O)Nc3ccc(Cl)c(C(F)(F)F)c3)cc2)ccn1` has a remaining signal of 99.4% (JAK3; cell-free assay; 0.5 µM).
`CN(c1nccc(-c2cnn3ncccc23)n1)C1CC1` has a remaining signal of 100% (JAK3 JH1; cell-free assay; 1 µM).
`O=C(NCCCC1CCCCC1)c1ccc(CNC(=O)c2cnn(-c3ccccc3)c2C(F)(F)F)cc1` gave a remaining binding of 100% (JAK3 JH1; cell-free assay; competition with immobilised ligand; 0.1 µM).
`CCN(CC)CCNC(=O)c1c(C)[nH]c(/C=C2\C(=O)Nc3ccc(F)cc32)c1C` has an inhibition of 69% (JAK3; enzyme activity; inhibitor; 10 µM).
For `CC/C(=N\NC(=O)NCc1cccc(O)c1)c1ccc(O)c(C)c1O`, the inhibition was 3% (JAK3; enzyme activity; inhibitor; 0.1 µM).
`O=C(O)c1cc(-c2ccc(C3CCNCC3)cc2)c2ccc(-c3ccc(C(F)(F)F)cc3)cc2c1` gave a remaining binding of 100% (JAK3 JH1; cell-free assay; competition with immobilised ligand; 1 µM).
With `C=CC(=O)Nc1cc(Nc2nccc(Nc3cc(Cl)c(F)cc3C(C)(C)O)n2)c(OC)cc1N1CC[C@@H](N(C)C)C1` the inhibition was 24% (JAK3; enzyme activity; inhibitor; 1 µM).
The remaining binding of `NS(=O)(=O)c1cc(NC(=O)Cc2ccccc2)ccc1Oc1cccc(Cl)c1` is reported as 96% (JAK3 JH1; cell-free assay; competition with immobilised ligand; 1 µM).
The remaining signal of `Oc1ccc(-c2nc(-c3ccncc3)c(-c3ccc(F)cc3)[nH]2)cc1` is reported as 95.8% (JAK3; cell-free assay; 0.5 µM).
For `Cc1ccc(C(=O)NCc2ccsc2)cc1C#Cc1cn(C(C)C)c2ncnc(N)c12`, the activity vs control was 74% (JAK3; enzyme activity; inhibitor; 1 µM).
For `CCc1ccccc1C(=O)Nc1n[nH]c2c(C)c(F)c(C3C(C#N)=C(C)N(C)C(C)=C3C#N)cc12`, the remaining binding was 79% (JAK3 JH1; cell-free assay; competition with immobilised ligand; 1 µM).
`C[C@H]1CCN(c2nccc(-c3cnn4ncccc34)n2)C1` gave a remaining signal of 84% (JAK3 JH1; cell-free assay; 1 µM).
The remaining activity of `Cc1sc(C(=O)NC2COC2)cc1-n1cc(NC(=O)Nc2c(F)cccc2Cl)cn1` is reported as 96.7% (JAK3; enzyme activity; inhibitor; 10 µM).
